According to ChEMBL document CHEMBL2150858 (J Med Chem, 2011):
Values after ≈ are worked out from the molar mass of the structure shown. Active and inactive are the calls of the source. The rule behind the calls is not given here.

Key:
[1] = biological target: Calcium/calmodulin-dependent protein kinase type II subunit gamma (Homo sapiens, UniProt Q13555); assay: Binding affinity to CAMK2G
How it was run: (§1)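 Compounds were diluted from 40× DMSO stocks, 11 concentrations plus blank in duplicate. Incubation 1 h at room temperature with shaking in SeaBlock/PBS/Tween 20/DTT buffer, then bead wash. Kd determined; 40000 nM denotes no binding.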

[2] = biological target: Calcium/calmodulin-dependent protein kinase kinase 2 (Homo sapiens, UniProt Q96RR4); assay: Binding affinity to CAMKK2; how it was run: as §1
Chain of Calcium/calmodulin-dependent protein kinase kinase 2 (Q96RR4 whole entry, the tested form may be a part): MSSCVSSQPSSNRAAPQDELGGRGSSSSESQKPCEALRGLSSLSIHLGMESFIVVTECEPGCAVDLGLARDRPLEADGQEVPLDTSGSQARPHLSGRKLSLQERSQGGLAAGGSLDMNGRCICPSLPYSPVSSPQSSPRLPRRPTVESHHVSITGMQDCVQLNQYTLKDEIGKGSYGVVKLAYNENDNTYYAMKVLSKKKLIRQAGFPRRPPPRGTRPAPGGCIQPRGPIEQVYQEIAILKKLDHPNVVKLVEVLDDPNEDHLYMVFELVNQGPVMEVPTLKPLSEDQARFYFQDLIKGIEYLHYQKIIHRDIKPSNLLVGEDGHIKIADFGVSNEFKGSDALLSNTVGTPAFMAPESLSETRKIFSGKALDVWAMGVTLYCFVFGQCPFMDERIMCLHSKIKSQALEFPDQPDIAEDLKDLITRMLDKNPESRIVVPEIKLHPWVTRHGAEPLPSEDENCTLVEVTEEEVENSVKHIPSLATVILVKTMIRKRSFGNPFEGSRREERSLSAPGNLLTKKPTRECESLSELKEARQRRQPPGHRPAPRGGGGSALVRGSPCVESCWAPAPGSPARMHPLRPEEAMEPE

[3] = system: Aorta; assay: Antiangiogenic activity in Fischer rat aorta fragments assessed as vessel outgrowth after 5 days; format: functional, tissue-based; conditions: 120 h
How it was run: (§2)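 Thoracic aorta rings (1 mm cross-sections) from 3–9 month-old female Fischer rats, each embedded in fibrin gel with 5 μg/mL aprotinin. Compound added from DMSO stock, max final 100 μg/mL, six replicates; 0.1% DMSO vehicle control. Grown 5 days at 37 °C in 5% CO2, medium changed on day 4. On day 5, microvessel outgrowth was scored manually at 40× as percent of field occupied.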

[4] = Toxicity in human IGROV1 cells; format: cell-based, IGROV-1; conditions: read-out: LD50 (the source's name)
How it was run: (§3)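 NCI-60 human cancer cell line screen, two-stage. All lines first receive a single 10 μM dose. Selected compounds then go to a five-concentration assay spanning 100 μM to 10 nM, with 48 h exposure. LD50 (cell kill) is derived from the dose-response and kept separate from GI50 (growth retardation without cell death).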

[5] = system: Aorta; assay: Antiangiogenic activity in Fischer rat aorta fragments assessed as vessel outgrowth at 100 ug/mL after 5 days; format: functional; conditions: 120 h; how it was run: as §2
[6] = Toxicity in human Caki1 cells; format: cell-based, CAKI-1; conditions: read-out: LD50 (the source's name); how it was run: as §3
[7] = Toxicity in human M14 cells; format: cell-based; conditions: read-out: LD50 (the source's name); how it was run: as §3
[8] = system: Aorta; assay: Antiangiogenic activity in Fischer rat aorta fragments assessed as vessel outgrowth at 0.1 ug/mL after 5 days; format: functional; conditions: 120 h; how it was run: as §2
[9] = system: NCI60; assay: Growth inhibition of human NCI60 cells at 1 to 10 uM; format: functional, cell-based
[10] = biological target: Non-receptor tyrosine-protein kinase TYK2 (Homo sapiens) (UniProt P29597); assay: Binding affinity to JH domain of TYK2 assessed as ATP binding remaining at 10 uM
How it was run: (§4)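 Ambit phage-display competition binding against immobilized ATP-site ligands. Kinase-tagged T7 phage or HEK-293-expressed DNA-tagged kinases were incubated with liganded streptavidin beads and compound at 10 μM, 1 h at room temperature with shaking. After washing, retained kinase was quantified; readout is percent of control binding remaining.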

[11] = system: Malme-3M; assay: Induction of cell growth in human MALME-3M cells at 10 uM; format: functional
[12] = Toxicity in human NCI-H460 cells; format: cell-based; conditions: read-out: LD50 (the source's name); how it was run: as §3
[13] = Toxicity in human SK-MEL-5 cells; format: cell-based; conditions: read-out: LD50 (the source's name); how it was run: as §3
[14] = system: Aorta; assay: Antiangiogenic activity in Fischer rat aorta fragments assessed as vessel outgrowth at 1 ug/mL after 5 days; format: functional; conditions: 120 h; how it was run: as §2
[15] = biological target: Matrix metalloproteinase-14 (Homo sapiens, UniProt P50281); assay: Inhibition of MMP14 using MOCAc-Pro-Leu-Gly-Leu-A2pr(Dnp)-Ala-Arg- NH2 as substrate at 20 ug/ml preincubated for 10 mins measured after 3 hrs by fluorescence assay
How it was run: (§5)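 Fluorogenic MMP assay (modified Knight method) in TNC buffer: 50 mM Tris-HCl pH 7.5, 150 mM NaCl, 10 mM CaCl2, 0.05% Brij-35. Enzyme stock was 5 ng/mL for MMP-2 and 40 ng/mL for MT1-MMP, preincubated with sample 10 min at 37 °C. Substrate solution at 10 μM was added, then incubated 3 h at 37 °C. Fluorescence read at ex 328/em 393 nm; a no-enzyme blank was subtracted. Controls were batimastat and 1% DMSO.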

[16] = system: Aorta; assay: Antiangiogenic activity in Fischer rat aorta fragments assessed as vessel outgrowth at 100 ug/mL after 5 days relative to PI-88; format: functional
[17] = biological target: Calcium/calmodulin-dependent protein kinase kinase 1 (Homo sapiens, UniProt Q8N5S9); assay: Binding affinity to CAMKK1
Chain of Calcium/calmodulin-dependent protein kinase kinase 1 (Q8N5S9 whole entry): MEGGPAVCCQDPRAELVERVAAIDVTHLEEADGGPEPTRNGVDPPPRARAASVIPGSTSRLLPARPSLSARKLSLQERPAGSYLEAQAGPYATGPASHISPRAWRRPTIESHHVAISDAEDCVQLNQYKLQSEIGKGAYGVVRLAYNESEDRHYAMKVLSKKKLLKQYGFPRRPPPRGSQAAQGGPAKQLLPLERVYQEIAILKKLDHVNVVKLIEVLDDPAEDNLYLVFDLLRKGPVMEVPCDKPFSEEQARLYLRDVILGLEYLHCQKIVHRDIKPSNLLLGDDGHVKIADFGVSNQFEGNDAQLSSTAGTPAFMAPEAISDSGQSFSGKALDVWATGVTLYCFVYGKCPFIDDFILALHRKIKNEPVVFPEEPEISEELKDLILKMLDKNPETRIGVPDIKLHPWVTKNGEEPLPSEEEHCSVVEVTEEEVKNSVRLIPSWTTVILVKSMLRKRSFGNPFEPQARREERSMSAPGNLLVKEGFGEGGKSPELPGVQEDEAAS
How it was run: (§6)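 Competition binding run by Ambit. They were mixed with ligand-loaded streptavidin magnetic beads and compound (40× DMSO stocks) in SeaBlock/PBS/Tween/DTT buffer. Incubation was 1 h at room temperature, then beads were washed. KD was determined from 11 concentrations plus a blank, in duplicate. A value of 40000 nM indicates no binding.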

[18] = biological target: Dual specificity tyrosine-phosphorylation-regulated kinase 1A (Homo sapiens) (UniProt Q13627); assay: Binding affinity to DYRK1A assessed as ATP binding remaining at 10 uM; how it was run: as §4
[19] = biological target: 72 kDa type IV collagenase (Homo sapiens, UniProt P08253); assay: Inhibition of human recombinant MMP2 using MOCAc-Pro-Leu-Gly-Leu-A2pr(Dnp)-Ala-Arg- NH2 as substrate at 20 ug/ml preincubated for 10 mins measured after 3 hrs by fluorescence assay; how it was run: as §5
Chain of 72 kDa type IV collagenase (P08253 110-660 limits assumed): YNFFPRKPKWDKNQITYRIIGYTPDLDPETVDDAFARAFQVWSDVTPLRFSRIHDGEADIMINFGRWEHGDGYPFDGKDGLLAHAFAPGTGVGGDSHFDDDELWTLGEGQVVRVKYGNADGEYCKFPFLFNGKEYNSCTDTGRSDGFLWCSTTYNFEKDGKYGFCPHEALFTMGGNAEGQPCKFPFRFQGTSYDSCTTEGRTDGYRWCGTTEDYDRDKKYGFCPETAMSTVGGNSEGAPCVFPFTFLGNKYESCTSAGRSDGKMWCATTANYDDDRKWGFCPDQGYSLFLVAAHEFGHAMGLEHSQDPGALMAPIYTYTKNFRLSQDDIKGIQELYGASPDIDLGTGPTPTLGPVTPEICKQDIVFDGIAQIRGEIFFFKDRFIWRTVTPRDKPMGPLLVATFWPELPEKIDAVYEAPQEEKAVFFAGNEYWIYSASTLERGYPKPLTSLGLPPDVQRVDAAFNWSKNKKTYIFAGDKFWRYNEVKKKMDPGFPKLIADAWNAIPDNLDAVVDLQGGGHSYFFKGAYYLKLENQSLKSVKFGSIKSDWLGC

[20] = biological target: Serine/threonine-protein kinase pim-1 (Homo sapiens, UniProt P11309); assay: Inhibition of human recombinant PIM1 using [gamma-32P] ATP at 100 uM after 30 mins by scintillation counting
Chain of Serine/threonine-protein kinase pim-1 (P11309 whole entry, looked up): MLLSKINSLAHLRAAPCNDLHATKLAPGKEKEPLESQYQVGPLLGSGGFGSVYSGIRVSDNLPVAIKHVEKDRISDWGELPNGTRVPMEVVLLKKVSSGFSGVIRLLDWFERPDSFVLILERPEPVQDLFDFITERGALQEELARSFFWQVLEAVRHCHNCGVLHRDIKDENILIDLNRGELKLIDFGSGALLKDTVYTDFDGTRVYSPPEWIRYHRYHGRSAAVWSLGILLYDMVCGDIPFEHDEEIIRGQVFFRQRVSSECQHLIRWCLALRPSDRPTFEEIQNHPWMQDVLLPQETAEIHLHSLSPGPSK
How it was run: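 Recombinant human Pim1 assayed as for CDK1/CDK5: histone H1 substrate, 15 μM [γ-32P]ATP final, 30 °C. Read by P81 filter binding and scintillation counting; activity expressed as percent of no-inhibitor control after blank subtraction.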

[21] = Inhibition of GSK3 at 100 uM
[22] = system: Aorta; assay: Antiangiogenic activity in Fischer rat aorta fragments assessed as vessel outgrowth at 10 ug/mL after 5 days; format: functional; conditions: 120 h; how it was run: as §2
[23] = biological target: Casein kinase I isoform alpha (Sus scrofa, UniProt O19175); assay: Inhibition of porcine brain CK1 using RRKHAAIGpSAYSITA as substrate
Chain of Casein kinase I isoform alpha (O19175 whole entry, canonical isoform): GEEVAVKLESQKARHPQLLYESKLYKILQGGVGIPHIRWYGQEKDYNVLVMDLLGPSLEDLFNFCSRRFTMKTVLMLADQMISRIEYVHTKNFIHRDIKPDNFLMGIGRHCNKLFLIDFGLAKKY

[24] = biological target: Mitogen-activated protein kinase kinase kinase 19 (Homo sapiens) (UniProt Q56UN5); assay: Binding affinity to YSK4 assessed as ATP binding remaining at 10 uM; how it was run: as §4
Chain of Mitogen-activated protein kinase kinase kinase 19 (Homo sapiens) (Q56UN5 whole entry): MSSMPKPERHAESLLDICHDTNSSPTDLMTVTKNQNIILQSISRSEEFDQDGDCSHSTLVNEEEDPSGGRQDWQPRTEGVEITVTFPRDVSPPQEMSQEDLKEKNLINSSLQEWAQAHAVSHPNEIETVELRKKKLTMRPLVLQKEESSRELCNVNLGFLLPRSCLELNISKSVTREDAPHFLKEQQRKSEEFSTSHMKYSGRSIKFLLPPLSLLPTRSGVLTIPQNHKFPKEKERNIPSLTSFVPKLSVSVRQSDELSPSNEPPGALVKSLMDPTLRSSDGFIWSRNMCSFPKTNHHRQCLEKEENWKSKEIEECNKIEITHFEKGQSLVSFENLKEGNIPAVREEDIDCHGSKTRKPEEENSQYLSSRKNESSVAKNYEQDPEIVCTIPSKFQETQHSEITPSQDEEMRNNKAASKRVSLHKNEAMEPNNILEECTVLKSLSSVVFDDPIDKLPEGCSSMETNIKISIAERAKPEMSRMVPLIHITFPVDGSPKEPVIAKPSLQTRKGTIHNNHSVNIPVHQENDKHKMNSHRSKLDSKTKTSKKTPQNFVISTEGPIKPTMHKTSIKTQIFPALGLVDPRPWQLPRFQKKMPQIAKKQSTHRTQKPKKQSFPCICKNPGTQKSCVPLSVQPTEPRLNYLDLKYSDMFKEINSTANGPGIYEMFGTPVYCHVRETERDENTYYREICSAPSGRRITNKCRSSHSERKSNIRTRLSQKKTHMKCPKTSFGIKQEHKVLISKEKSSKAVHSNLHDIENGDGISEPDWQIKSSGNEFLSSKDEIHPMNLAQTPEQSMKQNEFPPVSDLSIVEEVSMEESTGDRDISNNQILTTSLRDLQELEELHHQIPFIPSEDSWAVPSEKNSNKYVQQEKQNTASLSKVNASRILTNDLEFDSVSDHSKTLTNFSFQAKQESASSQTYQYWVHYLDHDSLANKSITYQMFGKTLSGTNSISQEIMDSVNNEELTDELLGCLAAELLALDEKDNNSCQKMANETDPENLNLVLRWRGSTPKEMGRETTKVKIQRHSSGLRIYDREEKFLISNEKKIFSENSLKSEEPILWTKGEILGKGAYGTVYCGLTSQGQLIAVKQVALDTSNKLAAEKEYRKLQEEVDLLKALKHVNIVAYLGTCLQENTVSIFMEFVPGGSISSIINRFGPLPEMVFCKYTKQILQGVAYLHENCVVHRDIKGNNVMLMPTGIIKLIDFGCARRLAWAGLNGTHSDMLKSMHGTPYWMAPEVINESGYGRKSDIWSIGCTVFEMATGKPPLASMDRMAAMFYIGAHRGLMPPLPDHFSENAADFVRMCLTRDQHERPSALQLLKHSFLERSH

[25] = system: CAKI-1; assay: Growth inhibition of human Caki1 cells at 10 uM; format: functional; conditions: read-out: GI
[26] = Binding affinity to DYRK2 assessed as ATP binding remaining at 10 uM; how it was run: as §4
[27] = biological target: Protein kinase C epsilon type (Homo sapiens, UniProt Q02156); assay: Binding affinity to PRKCE; how it was run: as §6
Chain of Protein kinase C epsilon type (Q02156 whole entry, the tested form may be a part): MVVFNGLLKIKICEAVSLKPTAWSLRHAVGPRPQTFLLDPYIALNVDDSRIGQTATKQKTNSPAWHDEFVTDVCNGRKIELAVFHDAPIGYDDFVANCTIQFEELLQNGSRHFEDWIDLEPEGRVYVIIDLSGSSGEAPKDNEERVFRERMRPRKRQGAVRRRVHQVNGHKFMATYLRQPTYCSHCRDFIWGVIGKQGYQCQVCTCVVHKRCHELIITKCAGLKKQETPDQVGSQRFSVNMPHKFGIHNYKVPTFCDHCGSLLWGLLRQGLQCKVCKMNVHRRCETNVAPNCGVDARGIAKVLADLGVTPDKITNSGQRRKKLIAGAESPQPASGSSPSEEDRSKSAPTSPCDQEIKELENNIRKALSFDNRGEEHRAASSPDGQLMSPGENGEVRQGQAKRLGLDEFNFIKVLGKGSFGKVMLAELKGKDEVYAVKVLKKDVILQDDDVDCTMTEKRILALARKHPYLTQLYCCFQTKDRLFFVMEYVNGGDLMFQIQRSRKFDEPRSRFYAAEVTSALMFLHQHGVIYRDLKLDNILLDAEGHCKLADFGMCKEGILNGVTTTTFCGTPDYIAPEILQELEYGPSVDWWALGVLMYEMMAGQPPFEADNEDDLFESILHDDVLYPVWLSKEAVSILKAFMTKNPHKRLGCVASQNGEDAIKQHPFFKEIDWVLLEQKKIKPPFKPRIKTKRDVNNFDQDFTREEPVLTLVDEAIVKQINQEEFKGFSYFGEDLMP

[28] = system: Aorta; assay: Antiangiogenic activity in Fischer rat aorta fragments assessed as vessel outgrowth at 100 ug/mL after 5 days relative to ageladine-A sulfate; format: functional

Chain of Calcium/calmodulin-dependent protein kinase type II subunit gamma (Q13555 whole entry): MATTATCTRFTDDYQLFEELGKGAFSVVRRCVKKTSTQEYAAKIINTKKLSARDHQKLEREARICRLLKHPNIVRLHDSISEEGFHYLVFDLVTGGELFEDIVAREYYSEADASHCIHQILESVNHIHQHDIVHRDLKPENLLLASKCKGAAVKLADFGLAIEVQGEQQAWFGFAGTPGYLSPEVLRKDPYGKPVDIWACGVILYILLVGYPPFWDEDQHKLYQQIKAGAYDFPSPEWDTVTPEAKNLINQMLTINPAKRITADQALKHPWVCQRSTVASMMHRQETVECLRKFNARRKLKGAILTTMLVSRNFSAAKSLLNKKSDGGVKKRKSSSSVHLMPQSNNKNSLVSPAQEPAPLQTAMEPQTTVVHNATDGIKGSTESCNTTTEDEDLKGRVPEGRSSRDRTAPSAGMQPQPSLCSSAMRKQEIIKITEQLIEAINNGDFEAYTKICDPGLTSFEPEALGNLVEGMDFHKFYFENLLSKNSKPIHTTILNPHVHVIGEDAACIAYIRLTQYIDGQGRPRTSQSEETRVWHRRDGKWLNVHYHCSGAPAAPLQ

Nc1nc2c(-c3ccccn3)nccc2[nH]1
Kd [1]: 40 µM | Kd [2]: 40 µM | IC50 [3]: 8 µg/mL (≈ 37.9 µM) | CC50 [4]: 25 µM | inhibition at 100 µg/mL [5]: 100% | CC50 [6]: 25 µM | CC50 [7]: 25 µM | inhibition at 0.1 µg/mL [8]: 4% | growth inhibition (GI) [9]: Active | Activity [10]: Active | Activity [11]: 30% | CC50 [12]: 25 µM | CC50 [13]: 25 µM | inhibition at 1 µg/mL [14]: 16% | inhibition [15]: 6% | fold change (FC) [16]: 14 | Kd [17]: 40 µM | Activity [18]: Active | inhibition [19]: 22% | inhibition [20]: inactive | inhibition [21]: inactive | inhibition at 10 µg/mL [22]: 56% | IC50 [23]: 10 µM | Activity [24]: Active | inhibition of growth at 10 µM [25]: 95% | Activity [26]: Active | Kd [27]: 40 µM | fold change (FC) [28]: 3
